Common to all, as to assay type: functional, cell-based
For assay [1], the system named is MDA-MB-231. Nature of the assay: Antiproliferative activity against human MDA-MB-231 cells after 48 hrs by sulforhodamine B assay. Conditions: MDA-MB-231, 48 h. The method, boiled down:
(§1)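 Cells grown in DMEM with 10% FBS at 37 °C under 5% CO2. Plated cells were allowed 24 h before drug, then exposed continuously for 48 h at 0.01, 0.1, 1, 10 and 100 μM. Monolayers were fixed with cold 10% TCA for 1 h at 4 °C and stained with 0.057% SRB in 1% acetic acid for 30 min. Bound dye was read at 510 nm. IC50 is the 50% growth-inhibitory concentration, using time-zero and control readings.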

Assay [2] deals with A549. The assay is described as follows: Antiproliferative activity against human A549 cells after 48 hrs by sulforhodamine B assay. Conditions: A549, 48 h. Put shortly:
as §1

The test system of assay [3] is MIA PaCa-2. The assay is described as follows: Antiproliferative activity against human MIAPaCa2 cells after 48 hrs by sulforhodamine B assay. The conditions noted are these: MIA PaCa-2, 48 h. Put shortly:
as §1

In assay [4] the test system is HeLa. Nature of the assay: Antiproliferative activity against human HeLa cells after 48 hrs by sulforhodamine B assay. The method, boiled down:
as §1

pIC50: −log10 of the molar value.

Consider `COc1cc(OC)c2sc(-c3ccc(N/C=C\C(=O)c4ccc(OC)c(O)c4)cc3)nc2c1`, for which the negative-log IC50 (pIC50) is 5.12 in assay [1], 4.97 in assay [2], 4.94 in assay [3] and 4.92 in assay [4].
For the compound `COc1cc(OC)c2sc(-c3ccc(N/C=C\C(=O)c4cc(OC)c(OC)c([N+](=O)[O-])c4)c(C)c3)nc2c1`, the pIC50 in assay [1] is 5.13; in assay [2] it was 4.81; in assay [3], 4.98; in assay [4], 4.94.
`COc1cc(C(=O)/C=C\Nc2ccc(-c3nc4cc(OC)c(OC)c(OC)c4s3)cc2C)cc([N+](=O)[O-])c1OC`: the pIC50 in assay [1] was 4.89; in assay [2] it was 4.76; in assay [3], 4.66; in assay [4], 4.88.
For `COc1ccc2nc(-c3ccc(N/C=C\C(=O)c4cc(OC)c(OC)c(OC)c4Br)cc3)sc2c1`, in that order: 4.96, 5.22, 4.83 and 5.10.
As to `COc1cc(OC)c2sc(-c3ccc(N/C=C\C(=O)c4ccc(OC)c(F)c4)c(C)c3)nc2c1`, the negative logarithm of the IC50 (pIC50) in assay [1] was 4.88; in assay [2], 4.82; in assay [3], 4.79; in assay [4] it was 4.83.
Take `COc1cc(OC)c2sc(-c3ccc(N/C=C\C(=O)c4cc(OC)c(OC)c([N+](=O)[O-])c4)cc3)nc2c1`: the negative logarithm of the IC50 (pIC50) was 5.51 in assay [1], 4.89 in assay [2], 4.90 in assay [3] and 4.72 in assay [4].
On the same counts, the results for `COc1ccc2nc(-c3ccc(N/C=C\C(=O)c4cc(OC)c(OC)c(OC)c4)cc3)sc2c1` are 4.71, 4.92, 4.51 and 4.85.
Take `COc1ccc(C(=O)/C=C\Nc2ccc(-c3nc4cc(OC)c(OC)c(OC)c4s3)cc2)cc1O`: the negative logarithm of the IC50 (pIC50) in assay [1] is 4.74; in assay [2], 4.64; in assay [3], 4.48; in assay [4] it was 4.85.
On to `COc1cc(OC)c2sc(-c3ccc(N/C=C\C(=O)c4ccc(OC)c([N+](=O)[O-])c4)cc3)nc2c1`, for which the negative-log IC50 (pIC50) in assay [1] is 4.89; in assay [2] it was 5.24; in assay [3], 5.54; in assay [4], 4.89.
As for `COc1cc(OC)c2sc(-c3ccc(N/C=C\C(=O)c4cc(OC)c(OC)c(OC)c4)cc3)nc2c1`, the negative-log IC50 (pIC50) in assay [1] is 4.80; in assay [2] it was 4.66; in assay [3] it was 4.57; in assay [4] it was 4.75.
For `COc1ccc2nc(-c3ccc(N/C=C\C(=O)c4ccc(OC)c([N+](=O)[O-])c4)cc3)sc2c1`, in that order: 4.75, 4.87, 4.63 and 4.75.
For `COc1ccc2nc(-c3ccc(N/C=C\C(=O)c4ccc(OC)c(O)c4)cc3)sc2c1`, in that order: 4.72, 4.89, 4.66 and 5.16.
For `COc1ccc(C(=O)/C=C\Nc2ccc(-c3nc4cc(OC)c(OC)c(OC)c4s3)cc2)cc1F`, in that order: 4.78, 4.81, 4.71 and 5.14.
Turning to `COc1ccc2nc(-c3ccc(N/C=C\C(=O)c4cc(OC)c(OC)c(OC)c4)c(C)c3)sc2c1`, the pIC50 in assay [1] was 4.77; in assay [2], 4.96; in assay [3], 5.00; in assay [4] it was 4.79.
For `COc1cc(C(=O)/C=C\Nc2ccc(-c3nc4cc(OC)c(OC)c(OC)c4s3)cc2C)cc(OC)c1OC`, the pIC50 in assay [1] is 4.89; in assay [2], 4.63; in assay [3], 4.64; in assay [4] it was 4.96.
In the case of `COc1cc(C(=O)/C=C\Nc2ccc(-c3nc4cc(OC)c(OC)c(OC)c4s3)cc2C)c(Br)c(OC)c1OC`, the pIC50 in assay [1] is 5.14; in assay [2], 4.99; in assay [3], 4.61; in assay [4] it was 4.84.
For `COc1cc(OC)c2sc(-c3ccc(N/C=C\C(=O)c4ccc(OC)c(F)c4)cc3)nc2c1`, in that order: 5.17, 5.28, 5.37 and 5.14.
For `COc1cc(OC)c2sc(-c3ccc(N/C=C\C(=O)c4cc(OC)c(OC)c(OC)c4Br)cc3)nc2c1`, in that order: 4.79, 4.92, 4.72 and 4.99.
Consider `COc1ccc(C(=O)/C=C\Nc2ccc(-c3nc4cc(OC)c(OC)c(OC)c4s3)cc2C)cc1[N+](=O)[O-]`, for which the pIC50 in assay [1] was 4.91; in assay [2], 5.04; in assay [3], 4.63; in assay [4], 4.87.
As for `COc1cc(C(=O)/C=C\Nc2ccc(-c3nc4cc(OC)c(OC)c(OC)c4s3)cc2)cc(OC)c1OC`, the pIC50 in assay [1] is 4.78; in assay [2] it was 4.81; in assay [3] it was 4.54; in assay [4] it was 5.28.
For `COc1ccc2nc(-c3ccc(N/C=C\C(=O)c4cc(OC)c(OC)c([N+](=O)[O-])c4)c(C)c3)sc2c1`, in that order: 5.30, 4.66, 4.92 and 4.92.
On the same counts, the results for `COc1cc(OC)c2sc(-c3ccc(N/C=C\C(=O)c4cc(OC)c(OC)c(OC)c4Br)c(C)c3)nc2c1` are 4.76, 4.85, 4.80 and 4.83.
For `COc1ccc2nc(-c3ccc(N/C=C\C(=O)c4cc(OC)c(OC)c(OC)c4Br)c(C)c3)sc2c1`, in that order: 5.03, 5.19, 4.63 and 4.87.
As to `COc1ccc(C(=O)/C=C\Nc2ccc(-c3nc4cc(OC)c(OC)c(OC)c4s3)cc2)cc1[N+](=O)[O-]`, the pIC50 was 4.77 in assay [1], 4.67 in assay [2], 4.80 in assay [3] and 4.94 in assay [4].
Consider `COc1ccc2nc(-c3ccc(N/C=C\C(=O)c4ccc(OC)c([N+](=O)[O-])c4)c(C)c3)sc2c1`, for which the pIC50 in assay [1] was 4.75; in assay [2], 4.87; in assay [3] it was 4.63; in assay [4] it was 4.75.
As to `COc1cc(C(=O)/C=C\Nc2ccc(-c3nc4cc(OC)c(OC)c(OC)c4s3)cc2)c(Br)c(OC)c1OC`, the negative logarithm of the IC50 (pIC50) in assay [1] was 4.81; in assay [2], 4.87; in assay [3], 4.63; in assay [4] it was 5.18.
Consider `COc1ccc(C(=O)/C=C\Nc2ccc(-c3nc4cc(OC)c(OC)c(OC)c4s3)cc2C)cc1F`, for which the pIC50 is 5.54 in assay [1], 5.77 in assay [2], 5.74 in assay [3] and 5.92 in assay [4].
For `COc1ccc2nc(-c3ccc(N/C=C\C(=O)c4ccc(OC)c(O)c4)c(C)c3)sc2c1`, the negative logarithm of the IC50 (pIC50) in assay [1] is 4.85; in assay [2] it was 4.74; in assay [3] it was 4.77; in assay [4], 4.92.
With `COc1cc(C(=O)/C=C\Nc2ccc(-c3nc4cc(OC)c(OC)c(OC)c4s3)cc2)cc([N+](=O)[O-])c1OC`, the negative-log IC50 (pIC50) in assay [1] was 5.01; in assay [2], 4.93; in assay [3] it was 4.80; in assay [4], 5.11.
Turning to `COc1cc(OC)c2sc(-c3ccc(N/C=C\C(=O)c4ccc(OC)c(O)c4)c(C)c3)nc2c1`, the negative logarithm of the IC50 (pIC50) was 5.51 in assay [1], 4.84 in assay [2], 4.66 in assay [3] and 4.79 in assay [4].
On the same counts, the results for `COc1ccc(C(=O)/C=C\Nc2ccc(-c3nc4cc(OC)c(OC)c(OC)c4s3)cc2C)cc1O` are 4.91, 4.81, 4.81 and 4.94.
Regarding `COc1cc(OC)c2sc(-c3ccc(N/C=C\C(=O)c4cc(OC)c(OC)c(OC)c4)c(C)c3)nc2c1`, the pIC50 is 4.86 in assay [1], 4.84 in assay [2], 4.77 in assay [3] and 4.79 in assay [4].
`COc1cc(OC)c2sc(-c3ccc(N/C=C\C(=O)c4ccc(OC)c([N+](=O)[O-])c4)c(C)c3)nc2c1`: the negative logarithm of the IC50 (pIC50) in assay [1] is 4.97; in assay [2], 4.92; in assay [3], 4.86; in assay [4] it was 5.03.
On the same counts, the results for `COc1ccc2nc(-c3ccc(N/C=C\C(=O)c4cc(OC)c(OC)c([N+](=O)[O-])c4)cc3)sc2c1` are 5.12, 4.67, 4.59 and 4.79.

Values taken from ChEMBL document CHEMBL4261486, “2-Arylaminobenzothiazole-arylpropenone conjugates as tubulin polymerization inhibitors” (Medchemcomm, 2017).
